For data set [1], the target named is ATP-dependent translocase ABCB1 (Homo sapiens, UniProt P08183). The data set is described as follows: Inhibition of ABCB1 in human KBV1 cells assessed as inhibition of calcein-AM efflux. It is filed as cell-based.
The target in data set [2] is T1, Broad substrate specificity ATP-binding cassette transporter ABCG2 (Homo sapiens, UniProt Q9UNQ0).
T1 sequence (Q9UNQ0 whole entry): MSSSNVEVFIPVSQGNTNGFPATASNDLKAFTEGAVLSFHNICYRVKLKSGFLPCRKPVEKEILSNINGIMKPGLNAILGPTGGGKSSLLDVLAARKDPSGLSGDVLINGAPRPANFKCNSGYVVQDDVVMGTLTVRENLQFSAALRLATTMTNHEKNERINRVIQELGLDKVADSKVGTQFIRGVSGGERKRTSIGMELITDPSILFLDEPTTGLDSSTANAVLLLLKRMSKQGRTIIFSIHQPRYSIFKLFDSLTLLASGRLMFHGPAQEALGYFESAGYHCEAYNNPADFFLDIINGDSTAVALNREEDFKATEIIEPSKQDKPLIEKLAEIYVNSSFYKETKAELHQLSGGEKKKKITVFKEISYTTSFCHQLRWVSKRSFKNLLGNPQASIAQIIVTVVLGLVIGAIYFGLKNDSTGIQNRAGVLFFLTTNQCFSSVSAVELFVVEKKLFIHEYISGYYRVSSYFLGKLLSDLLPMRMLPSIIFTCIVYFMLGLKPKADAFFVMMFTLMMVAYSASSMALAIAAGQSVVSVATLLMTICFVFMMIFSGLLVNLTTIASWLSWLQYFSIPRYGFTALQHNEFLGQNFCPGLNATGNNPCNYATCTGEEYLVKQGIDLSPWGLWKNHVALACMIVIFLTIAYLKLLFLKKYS
The data set is described as follows: Inhibition of ABCG2 in human MCF7/Topo cells by Hoechst 33342 assay. In kind it is cell-based.

A further data set concerns the target MRP1 (ABCC1) (Homo sapiens, UniProt P33527). The data set is described as follows: Inhibition of human MRP1 expressed in MDCK2 cells assessed as inhibition of calcein-AM efflux at 30 uM relative to reversan. It is filed as cell-based, MDCK-II. The following applies: MDCK2 cells expressing human MRP1, probe calcein-AM, read-out: Imax. The gist of the method:
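MDCKII-MRP1 cells seeded at 20,000–25,000/well and washed next day with HEPES loading buffer, pH 7.4. Loaded 60 min at 37 °C with 0.5 µM calcein-AM in buffer with BSA and pluronic F127, plus compound (10 nM–100 µM). Cells were PFA-fixed, fluorescence read at 485/535 nm, DMSO control subtracted. […] Mean ± SEM, 2–4 experiments in triplicate.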

Data set [3] can be described thus: Cytotoxicity against human ABCC1 transfected MDCK2 cells assessed as reduction in cell proliferation at 10 uM by crystal violet staining based assay. The settings on record: dog, mdck-ii. It is filed as ADME, Canis lupus familiaris. An outline of the steps:
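MDCKII-MRP1 cells transfected with human ABCC1, kept in DMEM with 10% FCS at 37 °C and 5% CO₂. Kinetic crystal violet chemosensitivity assay with the modulator alone; proliferation followed over time.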

Data set [4] has as its target T2, Multidrug resistance-associated protein 1 (Homo sapiens, UniProt P33527). The data set is described as follows: Inhibition of human ABCC1 transfected in MDCK2 cells assessed as potentiation of etoposide-induced cytotoxicity at 1 uM by crystal violet staining based assay. In kind it is cell-based. The settings on record: mdck-ii.
The target of data set [5] is T2, Multidrug resistance-associated protein 1. The data set is described as follows: Inhibition of human ABCC1 transfected in MDCK2 cells assessed as potentiation of doxorubicin-induced cytotoxicity at 1 and 5 uM by crystal violet staining based assay. In kind it is cell-based. The following applies: mdck-ii.
The subject of the next data set is HaCaT. The data set is described as follows: Cytotoxicity against human HaCaT cells at 1 to 10 uM after 140 hrs by kinetic crystal violet staining based assay. It is filed as cell-based. The gist of the method:
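Spontaneously immortalized human HaCaT keratinocytes in RPMI-1640 with pyruvate, HEPES and added glucose, pre-treated with EDTA before trypsinization. Cytotoxicity followed in a kinetic assay.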

Data set [6] is described as follows: Chemical stability in DMEM culture medium supplemented with 10% FCS at 37 degC after 48 hrs by RP-HPLC analysis. In kind it is physicochemical. The following applies: cattle. The gist of the method:
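Compounds held in DMEM with 10% FCS at 37 °C for up to 48 h, then analysed for degradation.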

The next data set deals with Plasma. The data set is described as follows: Metabolic stability in NMRI mouse plasma assessed as compound degradation at 140 uM after 1 min to 24 hrs by RP-HPLC analysis.
The target of the next data set is ABCB1 (P-glycoprotein) (Homo sapiens, UniProt P08183). The data set is described as follows: Inhibition of ABCB1 in human KBV1 cells assessed as inhibition of calcein-AM efflux at 1 uM relative to tariquidar. It is filed as cell-based. The following applies: probe calcein-AM, read-out: Imax.
Data set [7] addresses T2, Multidrug resistance-associated protein 1. The data set is described as follows: Inhibition of human ABCC1 transfected in MDCK2 cells assessed as potentiation of etoposide-induced cytotoxicity at 1 and 5 uM by crystal violet staining based assay. It is filed as cell-based. The settings on record: mdck-ii.
Another data set has as its target T3, ABCG2 (BCRP) (Homo sapiens, UniProt Q9UNQ0).
T3 sequence (Q9UNQ0 whole entry): T1 sequence (Q9UNQ0 whole entry)
The data set is described as follows: Inhibition of ABCG2 in human MCF7/Topo cells at 10 uM by Hoechst 33342 assay relative to fumitremorgin C. It is filed as cell-based. The following applies: probe Hoechst 33342, read-out: Imax. An outline of the steps: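 Hoechst 33342 microplate assay in ABCG2-overexpressing MCF-7/Topo cells, kept in EMEM with 10% FCS and 550 nM topotecan. Imax relative to 10 µM fumitremorgin C (100%). IC50 from four-parameter logistic fit. Mean ± SEM, 2–4 experiments.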

In data set [8] the target is T1, Broad substrate specificity ATP-binding cassette transporter ABCG2. The data set is described as follows: Inhibition of human ABCG2 expressed in HEK293 cells by mitoxantrone flow cytometric analysis. In kind it is cell-based. Background: A flow cytometer gives signals particle by particle.

Sequence of ATP-dependent translocase ABCB1 (P08183 whole entry): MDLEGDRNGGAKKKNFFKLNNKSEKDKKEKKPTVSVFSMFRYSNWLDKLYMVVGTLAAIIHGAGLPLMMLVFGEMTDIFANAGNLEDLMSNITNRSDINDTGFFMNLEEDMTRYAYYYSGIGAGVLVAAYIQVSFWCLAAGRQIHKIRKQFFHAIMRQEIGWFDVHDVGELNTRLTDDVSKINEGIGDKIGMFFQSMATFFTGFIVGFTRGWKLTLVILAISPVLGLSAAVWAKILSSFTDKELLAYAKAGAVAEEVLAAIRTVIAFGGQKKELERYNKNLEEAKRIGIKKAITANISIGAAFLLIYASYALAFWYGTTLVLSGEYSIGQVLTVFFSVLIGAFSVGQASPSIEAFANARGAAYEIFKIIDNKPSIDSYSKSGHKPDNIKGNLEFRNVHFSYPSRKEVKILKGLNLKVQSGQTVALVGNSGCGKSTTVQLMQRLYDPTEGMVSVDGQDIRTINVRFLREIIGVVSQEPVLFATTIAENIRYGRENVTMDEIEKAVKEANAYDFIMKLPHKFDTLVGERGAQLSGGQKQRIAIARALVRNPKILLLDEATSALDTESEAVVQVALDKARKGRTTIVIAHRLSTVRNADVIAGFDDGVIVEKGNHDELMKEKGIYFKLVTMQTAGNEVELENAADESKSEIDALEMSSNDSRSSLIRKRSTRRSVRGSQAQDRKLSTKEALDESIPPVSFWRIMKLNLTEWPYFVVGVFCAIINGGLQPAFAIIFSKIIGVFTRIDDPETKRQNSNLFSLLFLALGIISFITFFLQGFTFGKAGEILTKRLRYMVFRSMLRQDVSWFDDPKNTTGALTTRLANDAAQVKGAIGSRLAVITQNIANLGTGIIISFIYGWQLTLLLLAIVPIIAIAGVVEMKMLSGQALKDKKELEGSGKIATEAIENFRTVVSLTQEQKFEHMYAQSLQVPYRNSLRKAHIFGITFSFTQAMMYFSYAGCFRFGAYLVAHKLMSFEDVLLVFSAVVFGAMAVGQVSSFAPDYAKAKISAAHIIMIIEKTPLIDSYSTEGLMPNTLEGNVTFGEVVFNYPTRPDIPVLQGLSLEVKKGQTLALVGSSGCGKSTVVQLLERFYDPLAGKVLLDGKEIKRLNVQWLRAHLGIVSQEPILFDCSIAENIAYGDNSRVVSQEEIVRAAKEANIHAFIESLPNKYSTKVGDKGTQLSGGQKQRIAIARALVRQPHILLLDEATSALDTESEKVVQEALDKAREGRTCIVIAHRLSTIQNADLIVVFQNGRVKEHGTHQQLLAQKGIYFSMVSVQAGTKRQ
T2 sequence (P33527 whole entry): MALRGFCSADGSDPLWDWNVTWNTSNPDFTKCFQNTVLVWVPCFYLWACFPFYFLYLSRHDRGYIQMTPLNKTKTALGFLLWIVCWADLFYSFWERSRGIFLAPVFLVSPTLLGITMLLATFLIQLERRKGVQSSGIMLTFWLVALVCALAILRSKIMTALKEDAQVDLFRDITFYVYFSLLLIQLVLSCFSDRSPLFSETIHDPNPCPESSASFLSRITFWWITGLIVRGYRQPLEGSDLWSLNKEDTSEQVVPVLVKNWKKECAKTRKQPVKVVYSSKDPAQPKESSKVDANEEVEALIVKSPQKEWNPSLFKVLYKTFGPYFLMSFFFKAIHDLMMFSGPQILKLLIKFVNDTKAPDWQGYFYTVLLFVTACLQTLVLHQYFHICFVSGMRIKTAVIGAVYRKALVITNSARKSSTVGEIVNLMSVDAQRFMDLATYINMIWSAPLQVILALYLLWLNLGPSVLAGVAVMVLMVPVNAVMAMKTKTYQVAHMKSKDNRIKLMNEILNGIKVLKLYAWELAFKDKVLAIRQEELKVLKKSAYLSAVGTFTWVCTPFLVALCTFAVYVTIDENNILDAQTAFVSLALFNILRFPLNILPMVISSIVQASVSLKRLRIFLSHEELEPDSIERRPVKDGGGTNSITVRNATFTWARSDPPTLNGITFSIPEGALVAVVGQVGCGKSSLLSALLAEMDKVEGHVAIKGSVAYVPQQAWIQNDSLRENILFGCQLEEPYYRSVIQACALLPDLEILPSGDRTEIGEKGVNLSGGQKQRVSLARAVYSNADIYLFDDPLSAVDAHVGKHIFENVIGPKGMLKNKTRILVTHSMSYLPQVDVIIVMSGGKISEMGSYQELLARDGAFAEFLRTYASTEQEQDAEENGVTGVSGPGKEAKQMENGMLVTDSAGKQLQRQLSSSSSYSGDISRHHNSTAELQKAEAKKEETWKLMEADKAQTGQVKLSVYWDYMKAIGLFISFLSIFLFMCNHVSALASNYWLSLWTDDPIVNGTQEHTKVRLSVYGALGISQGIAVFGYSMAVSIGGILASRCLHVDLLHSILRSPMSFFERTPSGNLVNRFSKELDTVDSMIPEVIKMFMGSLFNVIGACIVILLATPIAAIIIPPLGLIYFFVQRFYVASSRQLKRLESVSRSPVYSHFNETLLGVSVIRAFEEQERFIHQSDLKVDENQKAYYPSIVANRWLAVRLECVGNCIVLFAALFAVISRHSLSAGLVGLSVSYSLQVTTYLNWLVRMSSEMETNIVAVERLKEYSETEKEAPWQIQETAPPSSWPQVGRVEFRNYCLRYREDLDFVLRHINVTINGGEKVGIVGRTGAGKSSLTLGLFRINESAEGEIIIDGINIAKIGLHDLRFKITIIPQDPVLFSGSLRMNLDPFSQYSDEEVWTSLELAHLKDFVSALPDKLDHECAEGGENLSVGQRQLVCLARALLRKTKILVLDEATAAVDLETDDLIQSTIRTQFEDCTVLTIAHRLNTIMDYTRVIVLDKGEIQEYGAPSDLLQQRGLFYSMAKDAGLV
Sequence of ABCB1 (P-glycoprotein) (P08183 whole entry): as the sequence (P08183 whole entry) above
Sequence of MRP1 (ABCC1) (P33527 whole entry): as the sequence (P33527 whole entry) above

Consider `COc1cc(OC)c2c(=O)cc(N3CCN(Cc4ccc5nonc5c4)CC3)oc2c1`, for which the IC50 result in data set [1] (kbv1) and in [2] (mcf7/topo) was “Not Active” in each case. Further, on MRP1 (ABCC1), the inhibition at 30 µM is 120%. The Activity entry (in [3]; in the data set with HaCaT) was “Non-toxic” in each case. For the same compound, the “inhibition (INH)” value in [4] and in [5] was “Active” each time. Further, the Stability entry (in data set [6]; with Plasma) was “Stable” throughout.
As to `O=C(NCCCN1CCOCC1)c1cnn2c(-c3ccccc3)cc(-c3ccccc3)nc12`, the IC50 in data set [1] (read-out: IC50) was 6.8 µM. Further, at ABCB1 (P-glycoprotein), the inhibition at 1 µM is 143%. Also, the Activity result in [3] is reported as “Non-toxic”. Besides, the “inhibition (INH)” value in data set [7] and in data set [5] was “Active” each time.
In the case of `O=C(c1cc(=O)c2c(OCc3ccccc3)cccc2o1)N1CCN(Cc2ccccc2)CC1`, the IC50 in data set [1] (read-out: IC50) was 15.8 µM; in [2] (read-out: IC50) it was 16.3 µM. Besides, on ABCB1 (P-glycoprotein), the inhibition at 1 µM was 34.3%. Further, on ABCG2 (BCRP), the Emax at 10 µM came out at 84.1%. In data set [8], this compound gave a % inhibition of 9.8%.

As usually defined, the IC50 is the point on the concentration scale where inhibition reaches its midpoint. As usually defined, the % inhibition is how much of the control response was suppressed.

Source of the values: ChEMBL document CHEMBL3763047, “Flavonoid derivatives as selective ABCC1 modulators: Synthesis and functional characterization” (Eur J Med Chem, 2016).
